Data taken from ChEMBL document CHEMBL1153440, “Hexosamine template. A platform for modulating gene expression and for sugar-based drug discovery” (2009).
The source made the active and inactive calls. The rule behind the calls is not given here.

Key:
MDA-MB-231 [1] = experiment: Increase in sialic acid production in human MDA-MB-231 cells by periodate-resorcinal assay; type: functional, cell-based
MDA-MB-231 [2] = experiment: Suppression of MUC1 mRNA expression in human MDA-MB-231 cells by qRT-PCR; type: functional, cell-based
MDA-MB-231 [3] = experiment: Growth inhibition of human MDA-MB-231 cells; type: functional, cell-based
MDA-MB-231 [4] = experiment: Increase in NQO1 mRNA expression in human MDA-MB-231 cells after 3 days by qRT-PCR; type: functional, cell-based
MDA-MB-231 [5] = experiment: Increase in TGF-beta1 mRNA expression in human MDA-MB-231 cells after 3 days by qRT-PCR; type: functional, cell-based
MDA-MB-231 [6] = experiment: Increase in ID1 mRNA expression in human MDA-MB-231 cells after 3 days by qRT-PCR; type: functional, cell-based
MDA-MB-231 [7] = experiment: Increase in VEGFA mRNA expression in human MDA-MB-231 cells after 3 days by qRT-PCR; type: functional, cell-based
MDA-MB-231 [8] = experiment: Increase in TGF-beta1 mRNA expression in human MDA-MB-231 cells at 45 uM after 3 days by qRT-PCR; type: functional, cell-based
HCT-116 [9] = experiment: Increase in EGR1 mRNA expression in human HCT116 cells after 24 hrs by qRT-PCR; type: functional, cell-based
HCT-116 [10] = experiment: Growth inhibition of human HCT116 cells after 3 days; type: functional, cell-based
Summary of the method: (§1)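 Cells seeded in 6-well plates (MDA-MB-231 2.0–2.7×10^5, HCT-116 1.0×10^5 cells/well) with analog in ethanol (vehicle <0.5% v/v), grown 3 days at 37 °C, 5% CO2; cell numbers by Coulter particle counter, two 100 μl counts per sample.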

MDA-MB-231 [11] = experiment: Increase in NQO1 mRNA expression in human MDA-MB-231 cells at 60 uM after 3 days by qRT-PCR; type: functional, cell-based
MDA-MB-231 [12] = experiment: Increase in EGR1 mRNA expression in human MDA-MB-231 cells at 45 uM after 3 days by qRT-PCR relative to control; type: functional
MDA-MB-231 [13] = experiment: Increase in ID1 mRNA expression in human MDA-MB-231 cells at 60 uM after 3 days by qRT-PCR; type: functional, cell-based
HCT-116 [14] = experiment: Decrease in TP53 mRNA level in human HCT116 cells at >=15 uM after 3 days by qRT-PCR
MDA-MB-231 [15] = experiment: Suppression of TP53 mRNA expression in human MDA-MB-231 cells at 60 uM after 3 days by qRT-PCR; type: functional, cell-based
MDA-MB-231 [16] = experiment: Growth inhibition of human MDA-MB-231 cells after 3 days; type: functional, cell-based; summary of the method: as §1
HCT-116 [17] = experiment: Decrease in TP53 protein expression in human HCT116 cells assessed as protein levels at 20 uM after 3 days by Western blotting; type: functional; design: scale not given: the % may be the effect or the level left
Summary of the method: (§2)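 Treated cells (3 days unless stated; HCT-116 also 24 h) washed in ice-cold PBS, lysed in RIPA with protease inhibitors; equal protein (5–20 μg, BCA) run on 4–15% Tris-HCl gel, transferred to nitrocellulose, blocked in 5% milk/TBST, primary antibody 2 h RT or overnight 4 °C, HRP secondary 1 h; chemiluminescence, densitometry. β-actin antibody also used. Two independent experiments.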

MDA-MB-231 [18] = experiment: Increase in VEGFA mRNA expression in human MDA-MB-231 cells at 75 uM after 3 days by qRT-PCR; type: functional, cell-based
MDA-MB-231 [19] = experiment: Increase in VEGFA mRNA expression in human MDA-MB-231 cells at 60 uM after 3 days by qRT-PCR; type: functional, cell-based
HCT-116 [20] = experiment: Decrease in EGR1 mRNA expression in human HCT116 cells after 3 days by qRT-PCR; type: functional, cell-based
HCT-116 [21] = experiment: Increase in HPSE protein level in human HCT116 cells at 20 uM after 3 days by Western blotting; type: functional; summary of the method: as §2
HCT-116 [22] = experiment: Decrease in TP53 protein expression in human HCT116 cells assessed as protein levels at 25 uM after 3 days by Western blotting; type: functional; design: scale not given: the % may be the effect or the level left; summary of the method: as §2
MDA-MB-231 [23] = experiment: Decrease in EGR1 protein expression in human MDA-MB-231 cells at >45 uM after 3 days by Western blotting relative to control; type: functional; summary of the method: as §2
HCT-116 [24] = experiment: Suppression of TP53 protein expression in human HCT116 cells at 25 uM after 3 days by Western blotting; type: functional, cell-based; summary of the method: as §2
MDA-MB-231 [25] = experiment: Decrease in TP53 protein level in human MDA-MB-231 cells at 15 uM after 3 days by Western blotting; type: functional, cell-based; summary of the method: as §2
MDA-MB-231 [26] = experiment: Suppression of TP53 mRNA expression in human MDA-MB-231 cells at 75 uM after 3 days by qRT-PCR; type: functional, cell-based
HCT-116 [27] = experiment: Decrease in EGR1 protein expression in human HCT116 cells after 24 hrs by Western blotting; type: functional, cell-based; summary of the method: as §2
MDA-MB-231 [28] = experiment: Increase in VEGFA mRNA expression in human MDA-MB-231 cells at 45 uM after 3 days by qRT-PCR; type: functional, cell-based
MDA-MB-231 [29] = experiment: Increase in NQO1 mRNA expression in human MDA-MB-231 cells at 45 uM after 3 days by qRT-PCR; type: functional, cell-based
HCT-116 [30] = experiment: Increase in EGR1 protein expression in human HCT116 cells after 3 days by Western blotting; type: functional, cell-based; summary of the method: as §2
HCT-116 [31] = experiment: Suppression of TP53 protein expression in human HCT116 cells at 20 uM after 3 days by Western blotting; type: functional, cell-based; summary of the method: as §2
MDA-MB-231 [32] = experiment: Increase in TGF-beta1 mRNA expression in human MDA-MB-231 cells at 60 uM after 3 days by qRT-PCR; type: functional, cell-based
MDA-MB-231 [33] = experiment: Increase in ID1 mRNA expression in human MDA-MB-231 cells at 75 uM after 3 days by qRT-PCR; type: functional, cell-based
MDA-MB-231 [34] = experiment: Increase in EGR1 mRNA expression in human MDA-MB-231 cells at 60 uM after 3 days by qRT-PCR relative to control; type: functional
MDA-MB-231 [35] = experiment: Increase in EGR1 mRNA expression in human MDA-MB-231 cells at 75 uM after 3 days by qRT-PCR relative to control; type: functional
MDA-MB-231 [36] = experiment: Increase in TGF-beta1 mRNA expression in human MDA-MB-231 cells at 75 uM after 3 days by qRT-PCR; type: functional, cell-based
MDA-MB-231 [37] = experiment: Increase in ID1 mRNA expression in human MDA-MB-231 cells at 45 uM after 3 days by qRT-PCR; type: functional, cell-based
MDA-MB-231 [38] = experiment: Increase in NQO1 mRNA expression in human MDA-MB-231 cells at 75 uM after 3 days by qRT-PCR; type: functional, cell-based
HCT-116 [39] = experiment: Increase in HPSE protein level in human HCT116 cells at 25 uM after 3 days by Western blotting; type: functional; summary of the method: as §2

CC(=O)N[C@@H]1C(OC(C)=O)O[C@H](COC(C)=O)[C@@H](OC(C)=O)[C@@H]1OC(C)=O (some centres undefined)
Activity (MDA-MB-231 [1]): Active
Activity (MDA-MB-231 [2]): Active

CCCC(=O)OC1O[C@H](COC(C)=O)[C@@H](OC(C)=O)[C@H](OC(C)=O)[C@@H]1NC(C)=O (some centres undefined)
Activity (MDA-MB-231 [1]): Active
Activity (MDA-MB-231 [3]): Active

CCCC(=O)OC1O[C@H](CO)[C@@H](OC(=O)CCC)[C@H](OC(=O)CCC)[C@@H]1NC(C)=O (some centres undefined)
Activity (MDA-MB-231 [4]): inactive
Activity (MDA-MB-231 [5]): inactive
Activity (MDA-MB-231 [6]): inactive
Activity (MDA-MB-231 [7]): inactive

CCCC(=O)OC[C@H]1OC(OC(C)=O)[C@@H](NC(C)=O)[C@@H](OC(C)=O)[C@@H]1OC(C)=O (some centres undefined)
Activity (MDA-MB-231 [1]): Active
Activity (MDA-MB-231 [3]): Active
Activity (MDA-MB-231 [2]): Active

CCCC(=O)OC[C@H]1OC(OC(=O)CCC)[C@@H](NC(C)=O)[C@@H](OC(=O)CCC)[C@@H]1OC(=O)CCC (some centres undefined)
Activity (MDA-MB-231 [1]): Active

CCCC(=O)OC[C@H]1OC(O)[C@@H](NC(C)=O)[C@@H](OC(=O)CCC)[C@@H]1OC(=O)CCC (some centres undefined)
Activity (MDA-MB-231 [8]): Active
Activity (HCT-116 [9]): Active
Activity (HCT-116 [10]): Active
Activity (MDA-MB-231 [11]): Active
fold change (FC) (MDA-MB-231 [12]): 2
Activity (MDA-MB-231 [13]): Active
Activity (HCT-116 [14]): Active
Activity (MDA-MB-231 [15]): Active
Activity (MDA-MB-231 [16]): Active
Activity (HCT-116 [17]): <=5%
Activity (MDA-MB-231 [18]): inactive
Activity (MDA-MB-231 [19]): Active
Activity (HCT-116 [20]): Active
fold change (FC) (HCT-116 [21]): >=50
Activity (HCT-116 [22]): <=5%
fold change (FC) (MDA-MB-231 [23]): 2
Activity (HCT-116 [24]): Active
Activity (MDA-MB-231 [25]): Active
Activity (MDA-MB-231 [26]): Active
Activity (HCT-116 [27]): Active
Activity (MDA-MB-231 [28]): Active
Activity (MDA-MB-231 [29]): Active
Activity (HCT-116 [30]): Active
Activity (HCT-116 [31]): Active
Activity (MDA-MB-231 [32]): Active
Activity (MDA-MB-231 [33]): inactive
fold change (FC) (MDA-MB-231 [34]): 25
fold change (FC) (MDA-MB-231 [35]): 25
Activity (MDA-MB-231 [36]): inactive
Activity (MDA-MB-231 [37]): Active
Activity (MDA-MB-231 [38]): inactive
fold change (FC) (HCT-116 [39]): >=50
